Laboratory results taken from PMC4224566 (Molecular Pharmaceutics, 2014).

Format: physicochemical
Conditions: 0.5 M pH 4.0 acetate buffer, 1 mg/mL, 100 °C, analytical HPLC, LC-MS
Outline: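 Each peptide (about 0.1 mL) was heated in a sealed plastic tube, cooled, and then analysed by reversed-phase C18 analytical HPLC with UV detection. The HPLC ran at 1 mL/min: 5% acetonitrile/0.1% TFA in water/0.1% TFA for 5 min, then rising by 2%/min to 65%. Samples showing decomposition were run on a separate LC-MS. Samples with little or none were heated 30 min more and re-analysed.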

Ph-NCS-E[c(RGDfK)]2 [compound 10]
release of monomer after 10 min heating: obvious release of c(RGDfK)
